# Test results reported in paper PMC6404985 (Cell chemical biology, 2018).
# Entries after “also recorded” stand apart in the source; their conditions may differ.
# Tests used:
# [1] = tested on: BAF-mediated transcriptional repression (Bmi1-luciferase reporter cell line); experiment: Bmi1-luciferase reporter assay in mouse ESCs; format: cell-based; details: for activity in the Bmi1 luciferase reporter assays (in words): follow up library
# Method in brief: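 Mouse ESC Bmi1-luciferase reporter line: 10,000 cells per 384-well in ESC medium, 24 h at 37 °C/5% CO2, then compound added by 100 nL pin transfer alongside a positive control. Each concentration in triplicate; DMSO tolerated to 0.5%. After 24 h treatment, equilibrated 10 min at room temperature, SteadyGlo added for 10 min, luminescence read. EC50 derived.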
# [2] = tested on: latent HIV-1; experiment: Ex vivo primary CD4+ T cell model of HIV-1 latency; format: cell-based; details: 24 h treatment
# Method in brief: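 Healthy-donor CD4+ T cells (buffy coat, Ficoll, RosetteSep negative selection) were spin-infected 24 h after isolation with HXB2 Env-pseudotyped pNL4.3.Luc.R-E- (1200 g, 2 h). After 18 h, cells were washed and cultured with 5 µM saquinavir. Three days later, treated 24 h with 30 µM raltegravir present. Luciferase read-out normalized to total protein, expressed as fold over untreated; Bliss score for combinations.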
# [3] = tested on: ARID1A; experiment: Biotin pulldown from ESC lysates, ARID1A; format: binding, mouse; details: 200 µM soluble compound, pulldown with CAM 2–56
# Method in brief: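 Beads incubated 2 h with cell lysates pre-incubated with DMSO or 200 µM soluble competitor. Beads washed once, boiled in SDS loading buffer, and bound proteins detected by immunoblot.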
# [4] = tested on: latent HIV-1; experiment: Second ex vivo model of HIV-1 latency; format: cell-based; details: 24 h
# Method in brief: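 Healthy-donor CD4+ T cells were polarized for 3 days with 10 ng/ml TGF-β, 1 µg/ml α-IL-4 and αCD3/CD28 beads (1:1). Beads removed, then 4 days in 30 IU/ml rIL-2. Spin-infected 90 min at 1200 g, then kept in rIL-2 plus 5 µM saquinavir. Seven days post-infection, treated 24 h with increasing concentrations plus 30 µM raltegravir. Luciferase RLU normalized to total protein.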
# [5] = tested on: human primary CD4+ T cells; experiment: T cell activation markers CD25 and CD69; format: cell-based; details: 24 and 72 hours, two healthy donors
# [6] = tested on: latent HIV-1; experiment: Latency reversal in CD4+ T cells from aviremic HIV-1 infected patients; format: cell-based
# [7] = tested on: BAF target genes p21 and c-MYC; experiment: Biomarker mRNA expression of BAF target genes in CD4+ T cells; format: cell-based, human
# Method in brief: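 Human CD4+ T cells, healthy donors: three donors isolated by Ficoll and RosetteSep negative selection, treated in duplicate with 3 µM test compound or DMSO for 16 h. HIV+ patient cells: frozen PBMCs rested overnight, CD4+ enriched twice, rested 6 h, 3 million cells treated with 10 µM compound or DMSO. TRIreagent RNA, random-primed cDNA; p21 and c-MYC mRNA vs control; Student's t test.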
# [8] = tested on: nucleosome occupancy at the HIV-1 5'-LTR; experiment: FAIRE assay in J-Lat 11.1; format: cell-based; details: J-Lat 11.1, overnight treatment
# [9] = tested on: wild type ESCs; experiment: Viability of wild type ESCs; format: cell-based, mouse; details: up to 30 µM, 72 h
# Method in brief: (§1)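 2000 cells/well in 384-well plates, pre-incubated 24 h at 37 °C, 5% CO2. Compound added by pin transfer; mitoxantrone (10 µM final) as cytotoxic positive control. Incubated 72 h, equilibrated 15 min to room temperature. CellTiter-Glo diluted 1:1 with PBS (pH 7.4) added, luminescence read. Run at eight doses as a viability counter-screen.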
# [10] = tested on: HepG2 cells; experiment: Viability assay HepG2; format: cell-based, human; details: 72 h
# Method in brief: as §1
# [11] = tested on: HEK293T cells; experiment: Viability assay HEK293T; format: cell-based, human; details: 72 h
# Method in brief: as §1
# [12] = tested on: A549 cells; experiment: Viability assay A549; format: cell-based, human; details: 72 h
# Method in brief: as §1
# [13] = tested on: latent HIV-1 provirus in J-Lat cells; experiment: J-Lat T-cell line models of HIV-1 latency; format: cell-based; details: 48 h; higher concentrations than in primary cells
# [14] = tested on: BAF target genes (Bmi1, Ring1, Fgf4); details: 30 µM, 18 h
# [15] = tested on: latent HIV-1; experiment: HIV latency reversal activity of the thiophene hit; format: cell-based
# [16] = CD4+ T cells of three patients, 10 µM
structure (smiles),measurement,setting,value
CCC(CC)Nc1c(Nc2ccc3c(c2)C(=O)N(C)C[C@H](OC)[C@@H](C)CN(Cc2ccc(-c4ccccn4)cc2)[C@@H](C)CO3)c(=O)c1=O [BRD-K04244835],activity in the Bmi1 luciferase reporter assays (in words),[1],low/no activity
CO[C@H]1CN(C)C(=O)c2cc(NC(=O)NC(C)C)ccc2OC[C@H](C)N(Cc2ccccc2)C[C@@H]1C [BRD-K13648511],activity in the Bmi1 luciferase reporter assays (in words),[1],low/no activity
CO[C@H]1CN(C)C(=O)c2cc(NC(=O)NC(C)C)ccc2OC[C@H](C)N(Cc2ccc(-c3cccnc3)cc2)C[C@@H]1C [BRD-K17257309],activity in the Bmi1 luciferase reporter assays (in words),[1],moderate activity
CO[C@H]1CN(C)C(=O)c2cc(N)ccc2OC[C@H](C)N(Cc2ccc(-c3ccccn3)cc2)C[C@@H]1C [BRD-K25923209],activity in the Bmi1 luciferase reporter assays (in words),[1],high activity
same,transcription of latent HIV-1 in ex vivo infected primary CD4+ T cells,[2],triggered HIV transcription
same,ARID1A enrichment upon preincubation of lysates with soluble competitor,[3],complete reduction
CO[C@H]1CN(C)C(=O)c2cc(NC(=O)OC(C)C)ccc2OC[C@H](C)N(Cc2ccc(-c3ccccn3)cc2)C[C@@H]1C [BRD-K80443127],activity in the Bmi1 luciferase reporter assays (in words),[1],high activity
same,transcription of latent HIV-1 in ex vivo infected primary CD4+ T cells,[2],slightly higher activity at low concentrations; also recorded: triggered HIV transcription
same,activation in second ex vivo model of HIV-1 latency,[4],activation was confirmed
same,effect on CD25 and CD69 expression (T cell activation),[5],no effect
same,potentiation of prostratin activity,[6]; all three patients,significant potentiation
same,cell associated HIV mRNA after ex vivo treatment alone,[6]; in one patient,significant increase
same,POL copies when co-treated with prostratin,"[6]; patient 2 and 3, 10 µM with 200 nM prostratin, 24 h",significant increase
same,cell associated HIV-1 POL after treatment alone,"[6]; patient 2 and 3, 10 µM, 24 h",did not result in a significant increase
same,differential expression of c-MYC and p21,"[7]; CD4+ T cells of healthy donors, 3 µM, 16 hours",consistent with BAF inhibition
same,C-MYC transcripts levels,[7]; [16],significant decrease
same,p21 transcripts levels,[7]; [16],significant decrease
same,chromatin accessibility at the Nuc-1 position of the 5' LTR,[8],increased chromatin accessibility
CO[C@H]1CN(C)C(=O)c2cc(NC(=O)NC(C)C)ccc2OC[C@H](C)N(Cc2ccc(-c3ccccn3)cc2)C[C@@H]1C [BRD-K98645985],activity in the Bmi1 luciferase reporter assays (in words),[1],high activity
same,EC50,"[1]; read-out: EC50 in the luciferase assay, 24 h compound treatment, re-evaluation of hit",~2370 nM
same,toxicity to ESCs,[9],no toxicity
same,toxicity to HepG2 cells,[10],no toxicity
same,toxicity to HEK293T cells,[11],no toxicity
same,toxicity to A549 cells,[12],no toxicity
same,transcription of latent HIV-1 in ex vivo infected primary CD4+ T cells,[2],triggered HIV transcription
same,latency reversal in J-Lat cells,[13],concentration dependent latency reversal
same,fold decrease in Fgf4,[14],3.3 fold
same,fold increase in Bmi1,[14],5 fold
same,fold increase in Ring1,[14],2.6 fold
C=CCNc1nc(NCc2cccc(OC)c2)c2sc(-c3ccccc3)cc2n1 [MLS003122856],HIV latency reversal activity,[15],only moderate HIV latency reversal activity
